PMC3677213 (Antiviral research, 2013)
Read-outs that look alike come from different tables or passages of the source.

Experiments:
[1] = tested on: HIV-1 NL4-3 integrase Y143C; assay type: cell-based; details: MT-4 cells; IN substitution Y143C
[2] = tested on: HIV-1 NL4-3 integrase E92Q/N155H; assay type: cell-based; details: MT-4 cells; IN substitutions E92Q/N155H
[3] = tested on: HIV-1 NL4-3 integrase N155H; assay type: cell-based; details: MT-4 cells; IN substitution N155H
WT HIV-1 NL4-3 = assay type: cell-based; details: MT-4 cells
[4] = tested on: HIV-1 NL4-3 integrase T66I; assay type: cell-based; details: MT-4 cells; IN substitution T66I
UGT1A1 = UGT1A1 (Homo sapiens, UniProt P22309); assay: UGT substrate activity with cDNA-expressed isozyme; assay type: in vitro ADME; details: UGT1A1 (BD Biosciences); HPLC
Chain of UGT1A1 (P22309 26-533): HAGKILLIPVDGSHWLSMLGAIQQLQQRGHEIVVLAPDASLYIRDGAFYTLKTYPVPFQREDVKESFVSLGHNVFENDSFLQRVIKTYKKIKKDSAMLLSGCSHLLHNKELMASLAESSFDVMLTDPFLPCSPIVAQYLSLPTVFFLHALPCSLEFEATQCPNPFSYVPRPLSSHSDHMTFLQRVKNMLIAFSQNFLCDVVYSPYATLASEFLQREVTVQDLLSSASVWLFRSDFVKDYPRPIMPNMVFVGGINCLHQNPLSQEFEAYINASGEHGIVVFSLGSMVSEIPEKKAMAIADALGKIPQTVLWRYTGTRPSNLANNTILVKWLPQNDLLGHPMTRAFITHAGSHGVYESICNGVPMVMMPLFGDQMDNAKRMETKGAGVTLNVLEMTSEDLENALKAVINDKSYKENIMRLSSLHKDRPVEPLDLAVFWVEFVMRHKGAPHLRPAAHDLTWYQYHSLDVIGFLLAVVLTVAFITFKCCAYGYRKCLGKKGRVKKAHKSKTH

[5] = In vitro human liver microsome stability; assay type: in vitro ADME
[6] = Cytotoxicity in human PBMC cultures; assay type: cell-based; details: peripheral blood mononuclear cells (PBMCs)
In short: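 Freshly isolated human PBMCs are cultured with test compound. Viability is read out with the tetrazolium-based dye MTS, and CC50 is derived from that read-out.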

[7] = tested on: HIV-1 (Group M) isolate CDC310342, CRF02-AG; assay: Antiviral assay in fresh human PBMCs; assay type: cell-based
UGT1A4 = UGT1A4 (Homo sapiens, UniProt P22310); assay: UGT inhibition study with trifluoperazine as substrate; assay type: in vitro ADME; details: human liver microsomes
Chain of UGT1A4 (P22310 29-534): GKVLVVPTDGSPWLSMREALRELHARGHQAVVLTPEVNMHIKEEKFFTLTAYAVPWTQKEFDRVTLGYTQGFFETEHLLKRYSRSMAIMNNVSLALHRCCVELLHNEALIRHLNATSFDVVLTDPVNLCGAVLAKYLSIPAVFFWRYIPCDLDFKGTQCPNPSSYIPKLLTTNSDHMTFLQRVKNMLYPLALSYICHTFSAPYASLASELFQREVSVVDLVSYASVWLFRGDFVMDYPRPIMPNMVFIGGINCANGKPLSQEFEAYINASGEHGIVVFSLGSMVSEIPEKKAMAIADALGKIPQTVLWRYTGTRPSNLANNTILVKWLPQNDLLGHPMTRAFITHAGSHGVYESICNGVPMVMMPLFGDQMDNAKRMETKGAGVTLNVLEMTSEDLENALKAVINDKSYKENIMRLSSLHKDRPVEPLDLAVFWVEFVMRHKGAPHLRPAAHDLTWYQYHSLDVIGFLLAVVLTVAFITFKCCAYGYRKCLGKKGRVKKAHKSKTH
In short: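 Pooled human liver microsomes (0.2 mg/mL protein) were held with alamethicin (0.024 mg/mg protein) in 100 mM potassium phosphate, pH 7.4, with 5 mM MgCl2 at 0 °C for 15 min. Test compound in DMSO (0 to 300 μM) and trifluoperazine substrate were added, with organic solvent <1.6%. Mixtures were preincubated 3 min at 37 °C, then started with UDPGA (final 4 mM) and run 15 min. Acetonitrile stop, centrifugation, HPLC-UV of supernatant.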

CYP2C8 = CYP2C8 (Homo sapiens, UniProt P10632); assay: Cytochrome P-450 isozyme inhibition assay in human liver microsomes; assay type: in vitro ADME
Chain of CYP2C8 (P10632 whole entry): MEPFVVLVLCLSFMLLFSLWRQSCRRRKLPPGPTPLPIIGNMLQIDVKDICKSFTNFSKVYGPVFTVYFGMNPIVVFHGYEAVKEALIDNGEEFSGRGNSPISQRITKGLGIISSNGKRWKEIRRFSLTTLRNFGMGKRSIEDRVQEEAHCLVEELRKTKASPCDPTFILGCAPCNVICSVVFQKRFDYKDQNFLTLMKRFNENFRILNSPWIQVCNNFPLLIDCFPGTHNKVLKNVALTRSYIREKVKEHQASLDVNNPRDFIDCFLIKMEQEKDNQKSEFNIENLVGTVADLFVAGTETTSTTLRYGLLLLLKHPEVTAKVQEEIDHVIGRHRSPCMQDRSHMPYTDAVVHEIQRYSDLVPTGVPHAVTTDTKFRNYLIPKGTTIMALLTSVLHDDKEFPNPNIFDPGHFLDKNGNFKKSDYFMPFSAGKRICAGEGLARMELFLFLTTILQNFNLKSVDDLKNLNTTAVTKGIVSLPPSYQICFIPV

[8] = tested on: HIV-1 (Group M) isolate CMU08, subtype E; assay: Antiviral assay in fresh human PBMCs; assay type: cell-based
CYP2C9 = CYP2C9 (Homo sapiens, UniProt P11712); assay: Cytochrome P-450 isozyme inhibition assay in human liver microsomes; assay type: in vitro ADME
Chain of CYP2C9 (P11712 whole entry): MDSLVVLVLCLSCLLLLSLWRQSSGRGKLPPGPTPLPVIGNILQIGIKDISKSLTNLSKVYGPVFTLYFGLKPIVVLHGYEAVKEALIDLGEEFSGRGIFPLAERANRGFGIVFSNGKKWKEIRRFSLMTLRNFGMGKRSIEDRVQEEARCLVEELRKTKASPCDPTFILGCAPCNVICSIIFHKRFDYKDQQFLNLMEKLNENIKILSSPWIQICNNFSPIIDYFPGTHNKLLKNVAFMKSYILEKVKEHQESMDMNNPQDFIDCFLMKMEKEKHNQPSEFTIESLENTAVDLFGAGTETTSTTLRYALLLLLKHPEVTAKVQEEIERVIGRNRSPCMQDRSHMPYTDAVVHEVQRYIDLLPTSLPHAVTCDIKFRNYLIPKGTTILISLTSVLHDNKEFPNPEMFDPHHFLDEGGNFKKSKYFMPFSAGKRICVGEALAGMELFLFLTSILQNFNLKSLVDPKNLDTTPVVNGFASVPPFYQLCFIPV

SIV isolate MAC251 = assay: Antiviral assay in fresh human PBMCs; assay type: cell-based; details: PBMC
In short: (§1)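 Freshly isolated human PBMCs are infected with virus and cultured with test compound. Replication is measured as reverse transcriptase activity in culture supernatants, using a microtiter plate-based RT reaction. EC50 is the concentration giving 50% inhibition, as the mean of three determinations. CC50 is measured in parallel with the tetrazolium dye MTS, and therapeutic index = CC50/EC50.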

[9] = tested on: CYP isozymes (3A4, 2D6, 2C8, 2C9, 2C19); assay: Activation of CYP isozymes; assay type: in vitro ADME; details: human liver microsomes; CYP 3A4, 2D6, 2C8, 2C9, 2C19
HIV-2 isolate CDC310319 = assay: Antiviral assay in fresh human PBMCs; assay type: cell-based
In short: as §1

[10] = tested on: HIV-1, HIV-2 and SIV isolates; assay: Antiviral assay in PBMCs, all isolates together; assay type: cell-based; details: PBMC, read-out: mean EC50 (± SD), all isolates
CYP2D6 = CYP2D6 (Homo sapiens, UniProt P10635); assay: Cytochrome P-450 isozyme inhibition assay in human liver microsomes; assay type: in vitro ADME
Chain of CYP2D6 (P10635 whole entry): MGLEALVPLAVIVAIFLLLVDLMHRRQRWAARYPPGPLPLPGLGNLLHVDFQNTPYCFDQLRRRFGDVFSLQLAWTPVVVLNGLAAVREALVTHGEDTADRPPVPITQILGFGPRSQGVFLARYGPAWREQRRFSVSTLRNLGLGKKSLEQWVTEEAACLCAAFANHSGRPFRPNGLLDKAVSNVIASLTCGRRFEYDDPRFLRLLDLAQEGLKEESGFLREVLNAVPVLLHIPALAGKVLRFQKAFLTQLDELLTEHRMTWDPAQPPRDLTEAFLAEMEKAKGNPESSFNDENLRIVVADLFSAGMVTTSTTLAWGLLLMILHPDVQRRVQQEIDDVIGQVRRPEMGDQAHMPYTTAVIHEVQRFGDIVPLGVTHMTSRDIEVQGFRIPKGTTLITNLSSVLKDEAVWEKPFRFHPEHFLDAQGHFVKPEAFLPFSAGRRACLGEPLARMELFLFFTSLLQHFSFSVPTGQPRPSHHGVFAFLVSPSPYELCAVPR

[11] = tested on: HIV-1 (Group M) isolate 91US004, subtype B; assay: Antiviral assay in fresh human PBMCs; assay type: cell-based
[12] = tested on: HIV-1 NL4-3 integrase Q148R; assay type: cell-based; details: MT-4 cells; IN substitution Q148R
[13] = tested on: HIV-1 (Group M) isolate 98IN022, subtype C; assay: Antiviral assay in fresh human PBMCs; assay type: cell-based
[14] = tested on: HIV-1 (Group M) isolate 92RW016, subtype A; assay: Antiviral assay in fresh human PBMCs; assay type: cell-based
[15] = tested on: UGT in pooled human liver microsomes (UGT 1A1, 1A4, 1A6, 1A9 and 2B7); assay: UGT substrate activity in pooled human liver microsomes; assay type: in vitro ADME
[16] = tested on: HIV-1 (Group M) isolate 93UG067, subtype D; assay: Antiviral assay in fresh human PBMCs; assay type: cell-based
[17] = tested on: HIV-1 (Group M) isolate 93BR029, subtype F; assay: Antiviral assay in fresh human PBMCs; assay type: cell-based
CYP2C19 = CYP2C19 (Homo sapiens, UniProt P33261); assay: Cytochrome P-450 isozyme inhibition assay in human liver microsomes; assay type: in vitro ADME
Chain of CYP2C19 (P33261 whole entry): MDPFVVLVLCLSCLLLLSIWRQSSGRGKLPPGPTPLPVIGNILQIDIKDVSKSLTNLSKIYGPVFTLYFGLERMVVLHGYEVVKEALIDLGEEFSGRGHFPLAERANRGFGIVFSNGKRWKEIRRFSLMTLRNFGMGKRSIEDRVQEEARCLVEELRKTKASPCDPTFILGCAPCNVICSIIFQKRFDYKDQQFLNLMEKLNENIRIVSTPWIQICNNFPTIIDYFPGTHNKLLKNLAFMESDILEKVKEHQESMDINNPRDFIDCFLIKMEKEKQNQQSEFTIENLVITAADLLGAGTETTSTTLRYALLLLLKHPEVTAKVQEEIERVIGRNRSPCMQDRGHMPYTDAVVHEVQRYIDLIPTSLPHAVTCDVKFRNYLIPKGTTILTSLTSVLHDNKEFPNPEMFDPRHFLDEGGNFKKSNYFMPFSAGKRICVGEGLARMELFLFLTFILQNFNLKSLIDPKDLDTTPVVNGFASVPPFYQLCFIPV

UGT1A3 = UGT1A3 (Homo sapiens, UniProt P35503); assay: UGT substrate activity with cDNA-expressed isozyme; assay type: in vitro ADME; details: UGT1A3 (BD Biosciences); HPLC
Chain of UGT1A3 (P35503 29-534): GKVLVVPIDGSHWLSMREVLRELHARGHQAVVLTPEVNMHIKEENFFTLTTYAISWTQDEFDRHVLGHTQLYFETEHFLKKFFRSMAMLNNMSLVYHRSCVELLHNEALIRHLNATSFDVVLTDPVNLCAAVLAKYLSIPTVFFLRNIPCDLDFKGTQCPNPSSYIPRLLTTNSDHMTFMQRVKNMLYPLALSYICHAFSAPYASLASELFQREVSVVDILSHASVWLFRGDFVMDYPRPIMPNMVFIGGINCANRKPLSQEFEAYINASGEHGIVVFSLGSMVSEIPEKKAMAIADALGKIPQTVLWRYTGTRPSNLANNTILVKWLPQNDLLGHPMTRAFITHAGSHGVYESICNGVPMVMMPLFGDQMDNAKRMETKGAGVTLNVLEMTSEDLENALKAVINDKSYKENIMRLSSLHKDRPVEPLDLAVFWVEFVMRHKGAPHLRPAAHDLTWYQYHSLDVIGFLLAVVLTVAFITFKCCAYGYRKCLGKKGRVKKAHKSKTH

[18] = tested on: HIV-1 (Group M) isolate G3, subtype G; assay: Antiviral assay in fresh human PBMCs; assay type: cell-based
UGT isozymes = assay: Activation of UGT isozymes in human liver microsomes; assay type: in vitro ADME; details: kinetic studies in human liver microsomes
CYP3A4 = CYP3A4 (Homo sapiens, UniProt P08684); assay: Cytochrome P-450 isozyme inhibition assay in human liver microsomes; assay type: in vitro ADME
Chain of CYP3A4 (P08684 whole entry): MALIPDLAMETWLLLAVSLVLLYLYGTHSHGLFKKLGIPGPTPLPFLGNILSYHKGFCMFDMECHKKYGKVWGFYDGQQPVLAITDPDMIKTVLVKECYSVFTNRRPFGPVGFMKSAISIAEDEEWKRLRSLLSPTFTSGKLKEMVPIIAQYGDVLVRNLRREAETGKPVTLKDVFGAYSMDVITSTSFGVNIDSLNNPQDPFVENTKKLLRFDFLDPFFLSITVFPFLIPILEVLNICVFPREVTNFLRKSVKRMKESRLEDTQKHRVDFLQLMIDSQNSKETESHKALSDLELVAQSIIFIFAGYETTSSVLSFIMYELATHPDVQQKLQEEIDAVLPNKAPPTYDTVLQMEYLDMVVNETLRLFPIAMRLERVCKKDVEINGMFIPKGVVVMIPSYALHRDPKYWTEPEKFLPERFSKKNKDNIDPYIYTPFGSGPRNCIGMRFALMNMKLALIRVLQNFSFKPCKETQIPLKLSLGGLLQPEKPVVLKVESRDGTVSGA

[19] = Human immunodeficiency virus 1, PBMC, in Homo sapiens, read-out: EC50 (± SD)

Structure (SMILES): Cc1cn([C@H]2C[C@H](N=[N+]=[N-])[C@@H](CO)O2)c(=O)[nH]c1=O [AZT]
- EC50 fold change compared to wild-type virus [1]: 1.18
- EC50 fold change compared to wild-type virus [2]: 3.45
- EC50 fold change compared to wild-type virus [3]: 3.29
- EC50 fold change compared to wild-type virus (WT HIV-1 NL4-3): 1.0
- EC50 fold change compared to wild-type virus [4]: 1.0

Structure (SMILES): O=C(C=C(O)c1cc(Cc2c(F)cccc2F)cn(Cc2ccccc2F)c1=O)C(=O)NN1CCCC1=O [Compound 1, 4-(5-(2,6-difluorobenzyl)-1-(2-fluorobenzyl)-2-oxo-1,2-dihydropyridin-3-yl)-4-hydroxy-2-oxo-N-(2-oxopyrrolidin-1-yl)but-3-enamide]
- Glucuronide (formed) (UGT1A1): None^a
- stability in pooled human liver microsomes ([5]; 50 μM, 0.5 mg/mL protein, NADPH, 37 °C): relatively stable
- CC50 [6]: 96200 nM
- EC50 [7, 19]: 33.4 nM
- Therapeutic Index (CC50/EC50) ([7]; PBMC, isolate CDC310342, CRF02-AG): 2,880
- inhibition of UGT1A4 (UGT1A4): not an inhibitor
- IC50 (CYP2C8): > 200000 nM
- EC50 [8, 19]: 52.4 nM
- Therapeutic Index (CC50/EC50) ([8]; PBMC, isolate CMU08, subtype E): 1,836
- EC50 fold change compared to wild-type virus [1]: 1.87
- EC50 fold change compared to wild-type virus [2]: 6.13
- IC50 (CYP2C9): > 200000 nM
- inhibition at 30 min, 200 μM (CYP2C9; human, liver microsomes, pH 7.4, probe tolbutamide 500 μM): 15.5%
- Therapeutic Index (CC50/EC50) (SIV isolate MAC251; SIV isolate MAC251): 5,037
- EC50 (SIV isolate MAC251; Simian immunodeficiency virus, in Homo sapiens, read-out: EC50 (± SD)): 19.1 nM
- activation of CYP isozymes [9]: not an activator
- EC50 (HIV-2 isolate CDC310319; Human immunodeficiency virus 2, PBMC, in Homo sapiens, read-out: EC50 (± SD)): 86 nM
- Therapeutic Index (CC50/EC50) (HIV-2 isolate CDC310319; PBMC, HIV-2 isolate CDC310319): 1,119
- EC50 [10]: 35 nM
- EC50 fold change compared to wild-type virus [3]: 8.20
- IC50 (CYP2D6): > 200000 nM
- EC50 [11, 19]: 6.89 nM
- Therapeutic Index (CC50/EC50) ([11]; PBMC, isolate 91US004, subtype B): 13,962
- EC50 fold change compared to wild-type virus [12]: 18.8
- EC50 [13, 19]: 29.8 nM
- Therapeutic Index (CC50/EC50) ([13]; PBMC, isolate 98IN022, subtype C): 3,228
- EC50 [14, 19]: 20.8 nM
- Therapeutic Index (CC50/EC50) ([14]; PBMC, isolate 92RW016, subtype A): 4,625
- EC50 fold change compared to wild-type virus (WT HIV-1 NL4-3): 1.0
- Glucuronide (formed) [15]: None^a
- EC50 [16, 19]: 48.5 nM
- Therapeutic Index (CC50/EC50) ([16]; PBMC, isolate 93UG067, subtype D): 1,984
- EC50 [17, 19]: 18.3 nM
- Therapeutic Index (CC50/EC50) ([17]; PBMC, isolate 93BR029, subtype F): 5,257
- EC50 fold change compared to wild-type virus [4]: 5.20
- IC50 (CYP2C19): > 200000 nM
- Glucuronide (formed) (UGT1A3): None^a
- EC50 [18, 19]: 34.9 nM
- Therapeutic Index (CC50/EC50) ([18]; PBMC, isolate G3, subtype G): 2,756
- activation of UGT isozymes (UGT isozymes): no indication of the activation
- IC50 (CYP3A4): > 200000 nM

Structure (SMILES): COc1cc2c(cc1Cc1cccc(Cl)c1F)c(=O)c(C(=O)O)cn2[C@H](CO)C(C)C [Elvitegravir, elvitegravir]
- EC50 fold change compared to wild-type virus [1]: 46.7
- EC50 fold change compared to wild-type virus [2]: 134
- EC50 fold change compared to wild-type virus [3]: 200
- EC50 fold change compared to wild-type virus [12]: 96.1
- EC50 fold change compared to wild-type virus (WT HIV-1 NL4-3): 1.0
- EC50 fold change compared to wild-type virus [4]: 5.5

Structure (SMILES): C[C@]12CC[C@@H]3c4ccc(O)cc4CC[C@H]3[C@@H]1CC[C@@H]2O [Estradiol, reference compound]
- Glucuronide (formed) (UGT1A1): Glucuronide
- Glucuronide (formed) [15]: Glucuronides (two)

Structure (SMILES): Cc1cc(=O)oc2cc(O)ccc12 [Methylumbelliferone, 4-methylumbelliferone]
- Glucuronide (formed) [15]: Glucuronide

Structure (SMILES): CN1CCN(CCCN2c3ccccc3Sc3ccc(C(F)(F)F)cc32)CC1 [Trifluoperazine]
- Glucuronide (formed) ([15]; pHLM (Xenotech), HPLC): N-Glucuronide

Structure (SMILES): Cc1ncc2n1-c1ccc(Cl)cc1C(c1ccccc1F)=NC2 [midazolam]
- remaining at 1 h ([5]; human, microsomes, pH 7.4): 61.5%
- Km ([5]; human, pH 7.4): 2.52 µM
